Screening results as filed in PubChem.
Hits are enriched below; roughly 2.6% of the tested compounds scored in any of these assays.
LMPTP block – LMPTP phosphatase inhibitors, primary screen, biochemical, fluorescence intensity, uHTS | recombinant LMPTP-A, OMFP fluorogenic substrate | inhibition, % at 20 µM | 360,000 compounds, 0.22% hits;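 active = compounds that cut the enzyme signal by at least half of the control window in the single-dose screen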
Target sequence (P24666 whole entry, looked up): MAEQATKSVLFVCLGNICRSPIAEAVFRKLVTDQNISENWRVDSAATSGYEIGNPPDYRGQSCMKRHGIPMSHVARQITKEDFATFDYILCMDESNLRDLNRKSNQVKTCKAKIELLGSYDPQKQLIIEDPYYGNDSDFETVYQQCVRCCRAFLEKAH
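Test system – LMPTP-A phosphatase enzyme · Quantity – 0.625 nM LMPTP-A final · Reagent – OMFP substrate, 400 µM final · Dosing – one test concentration per compound, 20 µM, with 3% DMSO overall · Timing – 50 min enzyme reaction at room temperature, protected from light · Detection – fluorescence intensity · Controls – substrate-only low control, DMSO enzyme-plus-substrate high control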
rCAG RNA binder – binders of r(CAG) RNA repeats, primary screen, biochemical, fluorescence; r(CAG) RNA repeat, TO-PRO-1 dye displacement fluorescence; inhibition, % at 3 µM; 370,000 compounds, 1.3% hits; AID 651821, 2012;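 active = inhibition above the plate cutoff, the mean of all test compounds on that plate plus 3 SD, cut at about 35% in these data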;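 also: higher means more dye released from RNA so lower well fluorescence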
Scp-1 inhibitor – Scp-1 phosphatase inhibitors, primary screen, biochemical, colorimetric, uHTS. 340,000 compounds, 0.88% hits. AID 493091, 2011. Carboxy-terminal domain RNA polymerase II polypeptide A small phosphatase 1 (Homo …. Recombinant Scp1, phosphopeptide, malachite green phosphate absorbance. inhibition, % at 20 µM;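 active = inhibition above about 50% at 20 µM, limit read from the data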
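Assay system: SCP-1 catalytic fragment, aa 76-261 | Buffer or medium: Tris acetate buffer pH 5.5 with MgCl2 and Tween-20 | Compound: One concentration, 20 µM, with 1.0% DMSO | Also added: Phospho 17-mer peptide substrate | Signal: Absorbance at 630 nm | Incubation: 45 min enzyme reaction at room temperature | Measure: % inhibition of SCP-1 phosphate liberation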
NadD block – inhibitors of S. aureus NadD, primary screen, biochemical, colorimetric, uHTS | Nicotinate-nucleotide adenylyltransferase NadD (Staphylococcus aureus N315) | purified NadD enzyme, colorimetric absorbance read-out | AID 602399, 2012 | inhibition, % at 20 µM | 360,000 compounds, 0.78% hits; in the data active = inhibition above about 26%
STEP block – STEP phosphatase inhibitors, primary screen, biochemical, fluorescence intensity, uHTS; recombinant STEP, OMFP fluorogenic substrate; inhibition, % at 20 µM; 360,000 compounds, 0.25% hits;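 active = inhibition at 20 µM, scaled per plate between control wells, above about 37%, limit read from the data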
Target sequence (P54829 whole entry, looked up): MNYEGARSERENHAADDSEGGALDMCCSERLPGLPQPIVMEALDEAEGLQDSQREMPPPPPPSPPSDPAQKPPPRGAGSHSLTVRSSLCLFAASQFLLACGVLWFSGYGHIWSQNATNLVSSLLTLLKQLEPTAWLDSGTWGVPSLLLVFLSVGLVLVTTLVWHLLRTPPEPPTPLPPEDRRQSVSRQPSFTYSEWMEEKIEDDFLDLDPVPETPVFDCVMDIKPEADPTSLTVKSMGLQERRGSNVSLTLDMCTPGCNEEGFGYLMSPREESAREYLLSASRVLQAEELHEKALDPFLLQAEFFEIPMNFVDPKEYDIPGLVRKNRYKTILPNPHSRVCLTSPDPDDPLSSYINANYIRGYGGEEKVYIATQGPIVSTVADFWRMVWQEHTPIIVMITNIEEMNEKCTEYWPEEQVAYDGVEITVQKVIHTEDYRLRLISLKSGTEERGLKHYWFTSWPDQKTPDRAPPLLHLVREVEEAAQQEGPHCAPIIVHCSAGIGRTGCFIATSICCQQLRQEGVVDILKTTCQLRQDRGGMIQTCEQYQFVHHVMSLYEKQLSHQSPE
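Test system: STEP tyrosine phosphatase / Reagent: OMFP at 25 µM / Doses: 20 µM, 1% DMSO / Read-out: percent inhibition scaled to no-enzyme and uninhibited-enzyme controls, plate-pattern corrected / Detection: FITC-channel fluorescence of OMFP product / Medium: Bis-Tris buffer pH 6.0, 2.5 mM DTT, 0.005% Tween 20 / Schedule: 20 min at room temperature, dark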
rCAG bind conf – small molecules binding CAG repeat RNA – biochemical, fluorescence, confirmation. AID 652065, 2013. inhibition, % at 3 µM. r(CAG) RNA repeat, TO-PRO-1 dye displacement fluorescence. shares compounds with rCAG RNA binder. 4,300 compounds, 70% hits;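 active = inhibition above a per-plate cutoff, the mean inhibition of sample wells plus 3 SD, cut at about 35% in these data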;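 also: loss of TO-PRO-1 fluorescence as compound displaces dye from 1x1 AA loop RNA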
DNA CAG counter – displacement of TO-PRO-1 from CAG DNA duplex, counter-screen for rCAG RNA repeat binder project, biochemical, fluorescence, TO-PRO-1 dye, d(CAG) DNA oligo. 4,300 compounds, 94% hits. d(CAG) DNA oligo TO-PRO-1 dye displacement. shares compounds with rCAG RNA binder. inhibition, % at 3 µM;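 active = inhibition above its plate's cutoff, the mean test-well inhibition plus 3 SD, cut at about 4.8% in these data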;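 also: hits displace the dye from DNA and so lower well fluorescence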
dCAG dye DR – inhibitors of DNA CAG/GTC TO-PRO-1 complex, dose response, counter-screen for rCAG RNA repeat binder project, biochemical, fluorescence, TO-PRO-1 dye; DNA CAG/GTC duplex TO-PRO-1 dye displacement fluorescence; IC50, µM; shares compounds with rCAG RNA binder; AID 686960, 2013; 250 compounds, 20% hits; in the data active = IC50 below about 10 µM
Numbers stand for hits; . = inactive; / = no result given.

SMILES	LMPTP block	rCAG RNA binder	Scp-1 inhibitor	NadD block	STEP block	rCAG bind conf	DNA CAG counter	others
CCNC(=O)C[C@H]1CC[C@H]2[C@@H](COc3ccc(NC(=O)c4ccc5c(c4)OCO5)cc3C(=O)N2C)O1	/	.	/	/	/	/	/
CCOC(=O)c1c(NS(=O)(=O)c2ccc(Br)cc2)sc2c1CCC2	.	68	.	.	.	80	34
CC(=O)N1CCN(C(=O)C2CCCN(C(=O)c3ccc4c(c3)NC(=O)CS4)C2)CC1 (centres undefined)	/	.	/	/	/	/	/
CS(=O)(=O)c1ccc2nc(NC(=O)c3ccc(NS(=O)(=O)c4cccc([N+](=O)[O-])c4)cc3)sc2c1	.	72.5	.	.	.	70.1	31.3	dCAG dye DR=9.38
COc1cc(/C=C2\SC(c3ccc(C)cc3)=NC2=O)cc(OC)c1O	.	.	.	.	.	/	/
O=C(NC(NC(=S)Nc1ccccc1C(=O)O)C(Cl)(Cl)Cl)c1cccc([N+](=O)[O-])c1 (centres undefined)	.	56	.	.	.	60	24
NC1=NC(=O)/C(=C\c2ccc(-c3ccc(Cl)cc3)o2)S1	.	47.8	.	.	.	.	8.6
O=C(OCCCN1CCC2(CCC(c3ccccc3)CC2)C1=O)c1ccccc1 (centres undefined)	/	.	/	/	/	/	/
Cc1ccc2nc(/C(C#N)=C\c3cc(O)ccc3[N+](=O)[O-])[nH]c2c1	.	.	.	.	.	/	/
CC(=O)Nc1ccc(S(=O)(=O)Nc2nc3ccccc3nc2Nc2cccc(S(N)(=O)=O)c2)cc1	.	52	.	.	.	37	7.6
Cc1cc(N2CCN(C(=O)Oc3ccc(C(F)(F)F)cc3)CC2)c2ccccc2n1	/	.	/	/	/	/	/
CCOC(=O)[C@]12CCCC3=C1N(CCC3)C(=O)[C@@H](CC(=O)NCCCCc1ccccc1)C2	/	.	/	/	/	/	/
CN(C)S(=O)(=O)c1cccc(NC(=S)N/N=C/c2cc(Br)ccc2O)c1	.	46	.	.	.	55	21
CCN(CC)CCCNC(=O)CC1Oc2ccccc2NC1=O (centres undefined)	/	.	/	/	/	/	/
Cc1nc(NS(=O)(=O)c2ccccc2)sc1C(=O)NN	.	83	.	.	.	.	.
Cc1snc(S(=O)(=O)/C(C#N)=N/Nc2ccc(C(F)(F)F)cc2)c1C#N	.	68	.	.	.	78	35
COc1cccc(NC(=O)N2CC[C@@H]3[C@H]2c2cc(-c4cccc(C#N)c4)ccc2N(C)[C@@H]3CO)c1	/	.	/	/	/	/	/
COC(=O)CC1=NN(c2ccccc2)C(=O)/C1=C\c1ccc(OC)cc1	.	41.8	.	.	.	.	8.3
Cc1ccc([N+](=O)[O-])cc1S(=O)(=O)Nc1ccc(-c2ccc(N3CCOCC3)nn2)cc1	.	.	.	.	.	/	/
COc1cccc(/C=C2\SC(=S)N(CCC(=O)NNC(=O)c3ccccc3OC)C2=O)c1	.	.	.	.	.	/	/
O=C1NC(=S)S/C1=C\c1cc2ccccc2nc1N1CCCCC1	.	37	.	.	.	87	61
COCCCNc1nc2ccccc2nc1NS(=O)(=O)c1cccc(Cl)c1	.	38	.	.	.	.	6.7
C/C(=N/NC(=O)c1cc2ccccc2cc1O)c1ccco1	.	50.9	.	.	.	.	9.0
CCC(=O)Nc1ccc(S(=O)(=O)Nc2nccs2)cc1	.	.	.	.	.	/	/
CCc1ccc(S(=O)(=O)/N=C2\C=C(Nc3cccc(C(=O)O)c3)C(=O)c3ccccc32)cc1	.	81	.	.	.	76	37
SMILES	LMPTP block	rCAG RNA binder	Scp-1 inhibitor	NadD block	STEP block	rCAG bind conf	DNA CAG counter	others
CCOC(=O)c1c(-c2ccc3ccccc3c2)csc1NC(=O)CCCC(=O)O	.	45	.	.	.	50	14
O=C(CCN1C(=O)S/C(=C/c2ccccc2)C1=O)Nc1ccc(C(=O)O)c(O)c1	.	63	.	.	.	41	15
C=CCNC(=O)/C(C#N)=C/c1c(N(Cc2ccccc2)Cc2ccccc2)nc2ccccn2c1=O	.	.	.	.	.	/	/
CCCCCCCCN1C(=O)[C@@H](CC(=O)N2CCN(C(=O)c3ccco3)CC2)C[C@@]2(C(=O)OC)C1=C[C@H](COCc1ccccc1)O[C@@H]2C	/	.	/	/	/	/	/
O=[N+]([O-])c1cc(Br)c(O)c(/C=N/Nc2nnnn2-c2cccc3ccccc23)c1	.	92	.	.	.	89	63
FC(F)(F)c1cccc(N2CCN(C3=Nc4ccccc4Sc4ccccc43)CC2)c1	/	.	/	/	/	/	/
N#Cc1c(-c2cccc(Br)c2)cc(-c2ccco2)[nH]c1=O	.	51	.	.	.	45	16
O=C(CSc1ncnc2nc[nH]c12)Nc1nnc(SCc2ccc(Cl)c(Cl)c2)s1	.	42	.	.	.	61	24
CCOC(=O)c1cc(OC(=O)c2cccc([N+](=O)[O-])c2)n(-c2ccccc2)n1	.	35	.	.	.	.	.
O=C(c1ccc(Br)cc1)N1CCN(Cc2ccccc2)CC1	.	.	.	.	.	/	/
CC(=O)Nc1ccc(S(=O)(=O)NNC(=O)c2cc3c4ccccc4n(C)c3s2)cc1	.	35.5	.	.	.	.	15.9
COc1ccc(Cl)cc1Nc1nc(-c2sc(NC(=O)CC(C)C)nc2C)cs1	.	36	.	.	.	.	14
Cc1cc(NS(=O)(=O)c2ccc(NC(=O)CSc3nnc(SCc4ccc(Cl)cc4)s3)cc2)nc(C)n1	/	59.2	/	/	/	58.2	19.8
Cc1ccc(Nc2nc(Cl)c(C=O)s2)cc1Cl	.	42.8	.	.	.	.	12.2
CNc1ccc(Br)cc(C(=O)/C=C/c2ccc(OC)cc2OC)c1=O	.	.	.	.	.	/	/
COc1ccc(S[C@]2(C(=O)N3CCN(c4ncccn4)CC3)CC(=O)N(c3ccc(OC)cc3)[C@@H]2c2ccc(OC)cc2)cc1	/	.	/	/	/	/	/
CCn1c(COc2ccc3ccccc3c2C)nnc1SCC(=O)Nc1cccc(C(=O)O)c1	.	67.6	.	.	.	60.3	26.9
O=S(=O)(/N=C(/Nc1nc2ccccc2s1)c1ccccc1)c1ccc(F)cc1	.	38	.	.	.	.	6.6
CCn1c(Cc2cccs2)nnc1SCC(=O)Nc1ccc(OCc2ccccc2)cc1	/	.	/	/	/	/	/
